Screening data: PubChem BioAssay, Johns Hopkins Ion Channel Center
Only some compounds are listed: those with a hit (about 2.3% of all), similar ones and a draw of the others.
TRPC6 act: mouse TRPC6 channel activators, primary screen, cell-based, HEK293, membrane potential dye | B-score at 10 µM | Short transient receptor potential channel 6 (Mus musculus), Q61143 | hit rate 0.13% among 310,000 | AID 2550, 2010 | HEK293-TRPC6 membrane potential dye fluorescence; active compounds read high;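 active = B-score of the integrated fluorescence ratio above library mean plus 3 SD, and starting fluorescence ratio within library mean plus 5 SD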;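 note: higher score means more depolarization so channel activation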
TRPC4 agonist: activators of mouse TRPC4 channel, primary screen, Fluo4 calcium, HEK293 TRPC4beta/mu-opioid cells | Short transient receptor potential channel 4 (Mus musculus), Q9QUQ5 | Fluo4 calcium fluorescence; active compounds read high | B-score at 10 µM | hit rate 0.49% among 310,000;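 active = B-score above 5 SD of library B-scores, and initial fluorescence ratio not above library mean plus 5 SD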;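 note: positive B-score marks a calcium rise read as TRPC4 activation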
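System: HEK293 cells stably co-expressing mouse TRPC4beta and mu-opioid receptor; Schedule: Fluo4 dye loading 45 min at room temperature, 110 s recording; Detection: Fluo4 fluorescence, kinetic; Evaluation: B-scored integrated calcium fluorescence ratio; Controls: buffer (low) and maximal DAMGO (high).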
TRPC6 inhibitor: mouse TRPC6 channel inhibitors, primary screen, cell-based, HEK293, membrane potential dye. Short transient receptor potential channel 6 (Mus musculus), Q61143. ACh-evoked depolarization; active compounds read low. B-score at 10 µM. hit rate 1.1% among 310,000;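 active = B-score under library mean minus 3 SD, initial fluorescence not abnormally high, positive integrated signal ratio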;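 note: B-score derived from integrated fluorescence ratio over the kinetic read; more negative B-score means stronger inhibition of depolarization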
TRPC4 potent: positive allosteric modulators of TRPC4, primary screen, cell-based, mouse TRPC4beta, HEK293 mu-opioid, Fluo-4 calcium; DAMGO EC20, Fluo-4 Ca2+ flux; active compounds read high; hit rate 0.42% among 310,000; Short transient receptor potential channel 4 (Mus musculus), Q9QUQ5; AID 2227, 2009; B-score at 10 µM;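 active = B-score of calcium response area above 5 SD of library B-scores, with initial fluorescence ratio within 5 SD of library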;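 note: B-score of integrated fluorescence ratio over time as area under calcium response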
TRPC4 inh: inhibitors of mouse TRPC4 channel, primary screen, Fluo4 calcium, HEK293 TRPC4beta/mu-opioid cells | Short transient receptor potential channel 4 (Mus musculus), Q9QUQ5 | DAMGO-evoked Fluo4 calcium flux; active compounds read low | B-score at 10 µM | hit rate 0.39% among 300,000;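 active = B-score over 3 SD under the library average, no early fluorescence shift, positive overall ratio signal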
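Assay system: TRPC4beta/mu-opioid receptor HEK293 cell line; compound dosing: single concentration per test compound; detection: Fluo4 Ca2+ flux fluorescence; evaluation: per-well B score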
* marks the source's active call; other numbers are inactive results; i = inactive.

SMILES	TRPC6 act	TRPC4 agonist	TRPC6 inhibitor	TRPC4 potent	TRPC4 inh
O=C(Nc1ccc(Nc2ccccc2)cc1)c1ccc(Br)o1	i	i	i	13*	i
O=C1C2C3C=CC(CC3)C2C(=O)N1c1ccccc1[N+](=O)[O-] (stereo unspecified)	i	i	i	i	i
Cc1ccc(Oc2ccccc2/C=N/O)cc1	i	i	i	i	-7*
CCS(=O)(=O)c1ncc(CO)n1CCc1ccccc1	i	i	i	i	i
COCCOC(=O)c1cc(C(=O)c2cc(Cl)ccc2O)coc1=N	i	i	i	i	i
C=CCc1cc(C)ccc1OCCn1ccnc1	i	i	i	i	i
Cc1ccc(/C=N\NC(=O)C2COc3cc4ccccc4cc3O2)o1 (stereo unspecified)	i	112*	i	i	i
CN(C)C(CNC(=O)c1ccc2nc[nH]c2c1)c1ccccc1 (stereo unspecified)	i	142*	i	i	i
CCN1CCN(C2=NC(=O)/C(=C/c3ccc(C)o3)S2)CC1	i	i	i	14*	i
CCC(=O)Nc1ccccc1C(=O)NC1CCCCC1	i	i	i	i	i
COc1ccc(CCNc2oc(-c3ccc(OC)c(OC)c3)nc2C#N)cc1	i	i	i	i	i
CCOc1ccc(C(CC(=O)O)NS(=O)(=O)c2ccc(C)cc2)cc1OC (stereo unspecified)	i	i	i	i	i
Cc1ccc(-n2cc(CNCC3CC(=O)N(C4CC4)C3)c(-c3cccc(C)c3)n2)cc1 (stereo unspecified)	i	153*	i	i	i
CC1CCc2nc3sc4c(c3c(N)c2C1)CCCC4 (stereo unspecified)	i	i	i	i	i
C[C@H](NC(=O)[C@H](Cc1ccccc1)n1c(=O)[nH]c2ccccc2c1=O)C(=O)N1CCC[C@H]1C(=O)O	i	i	i	i	i
CN(C)CCCN(C(=O)c1ccc(S(=O)(=O)N2CCc3ccccc32)cc1)c1nc2ccc(F)cc2s1	i	111*	i	i	i
COc1ccc(C2Nc3ccccc3C(=O)N2Cc2ccco2)cc1COc1ccc(NC(C)=O)cc1 (stereo unspecified)	i	110*	i	i	i
COc1ccc2nc(SCC(=O)C(C)(C)C)[nH]c2c1	i	i	i	i	i
CCCCCc1c(O)nc(SCCN(C)C)[nH]c1=O	i	93*	i	i	i
O=C(O)CCN1C(=O)/C(=C/c2ccc(-c3nc4ccccc4s3)o2)SC1=S	i	i	i	i	i
O=c1cc(-c2ccccc2)oc2ccc(O)cc12	i	i	i	i	i
CCOC(=O)c1[nH]ncc1CN1CCCC(C(=O)c2cccc3ccccc23)C1 (stereo unspecified)	i	i	i	i	i
COc1ccc(C(C(=O)NC2CCCCC2)N(C(=O)Cc2c[nH]c3ccccc23)c2ccccc2C)cc1OC (stereo unspecified)	i	i	i	11*	i
Cc1cccn2c(=O)c3cc(C#N)c(=NC(=O)c4cccs4)n(CC(C)C)c3nc12	i	i	i	i	i
COC(=O)c1cccc(Oc2nc3c(c(=O)n(C)c(=O)n3C)n2Cc2ccc(C)cc2)c1	i	i	i	i	-6*
SMILES	TRPC6 act	TRPC4 agonist	TRPC6 inhibitor	TRPC4 potent	TRPC4 inh
CNC(=S)N/N=C(\C)c1ccc(C(C)(C)C)cc1	i	i	i	11*	i
COc1cccc(CNC(=O)CCC2CCCN(Cc3cc(Cl)ccc3O)C2)c1 (stereo unspecified)	i	i	i	i	-7*
Cc1cc([N+](=O)[O-])ccc1NCc1ccccc1	i	i	i	i	-7*
Cc1cc(NC(=O)CCC(=O)N(CC(=O)NC2CCCC2)c2ccc(Cl)cc2)no1	i	i	i	i	i
O=C(CSCc1c(Cl)cccc1Cl)N1CCOCC1	i	i	i	i	i
CCOC(=O)c1c(CSC(=N)N)n(-c2ccccc2)c2cc(Br)c(OC(C)=O)cc12	i	i	i	14*	i
CN1C(=O)C(C)(C)c2cc(S(=O)(=O)N3CCC(C(=O)NCc4ccccc4Cl)CC3)ccc21	i	i	i	i	i
